The subject of assay [1] is HCT-116. As to the kind of experiment: Induction of apoptosis in human HCT116 cells assessed as necrotic cells at 0.5 uM after 24 hrs by Annexin V-PE/7-AAD staining-based FACS analysis (reference value: 0.885%). In kind it is functional.
The target in assay [2] is T1, Focal adhesion kinase 1 (Homo sapiens, UniProt Q05397). Put plainly: Inhibition of FAK phosphorylation at tyrosine 397 in human HCT116 cells after 48 hrs by FACEFAK ELISA. In kind it is cell-based. Particulars: HCT-116. An outline of the steps: (§1)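 Cells in DMEM with 10% FBS, 3 × 10^3 per well, treated 48 h at 0.1, 1 and 10 μM. Fixed in 4% formaldehyde; antibodies to pTyr397-FAK or total FAK, HRP secondary, read at 450 nm. Crystal violet cell count at 595 nm. Phospho-FAK normalised to total FAK and cell number; fold decrease versus control, triplicate readings, three independent experiments.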
(An ELISA detects its analyte on a solid surface through an enzyme-linked reagent.)
Target sequence in this assay (Q05397 2-1052 limits assumed): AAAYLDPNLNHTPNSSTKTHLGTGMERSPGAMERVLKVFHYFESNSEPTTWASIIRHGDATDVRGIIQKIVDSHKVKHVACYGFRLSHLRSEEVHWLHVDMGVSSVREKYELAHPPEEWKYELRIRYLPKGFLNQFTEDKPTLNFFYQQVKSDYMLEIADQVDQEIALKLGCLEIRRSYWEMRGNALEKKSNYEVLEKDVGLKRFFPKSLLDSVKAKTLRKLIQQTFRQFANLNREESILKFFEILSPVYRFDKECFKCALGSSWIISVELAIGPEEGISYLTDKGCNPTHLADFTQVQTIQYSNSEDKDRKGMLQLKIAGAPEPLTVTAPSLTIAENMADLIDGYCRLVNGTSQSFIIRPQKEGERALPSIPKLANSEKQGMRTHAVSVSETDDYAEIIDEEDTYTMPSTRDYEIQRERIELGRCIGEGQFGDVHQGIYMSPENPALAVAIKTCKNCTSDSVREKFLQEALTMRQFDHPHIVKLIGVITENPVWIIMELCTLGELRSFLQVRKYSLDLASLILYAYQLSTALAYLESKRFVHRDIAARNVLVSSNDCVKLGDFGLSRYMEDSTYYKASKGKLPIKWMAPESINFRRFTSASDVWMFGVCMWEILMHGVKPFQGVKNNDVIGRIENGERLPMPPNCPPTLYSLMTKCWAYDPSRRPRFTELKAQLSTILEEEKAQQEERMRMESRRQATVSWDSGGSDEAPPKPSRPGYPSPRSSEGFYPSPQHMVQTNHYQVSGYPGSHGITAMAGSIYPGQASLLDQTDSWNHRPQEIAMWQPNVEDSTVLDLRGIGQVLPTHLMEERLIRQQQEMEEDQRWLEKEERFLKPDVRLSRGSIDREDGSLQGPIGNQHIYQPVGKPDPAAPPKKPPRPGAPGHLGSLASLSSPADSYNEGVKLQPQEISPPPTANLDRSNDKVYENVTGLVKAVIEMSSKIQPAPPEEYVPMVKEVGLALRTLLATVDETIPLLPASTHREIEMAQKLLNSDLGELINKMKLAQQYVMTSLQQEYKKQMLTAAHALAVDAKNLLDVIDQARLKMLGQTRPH

Assay [3] in a line: Cell cycle arrest in human HCT116 cells assessed as accumulation at S phase at 0.5 uM after 24 hrs by propidium iodide staining-based flow cytometry (reference value: 17.7%). In kind it is functional. Particulars: HCT-116. Summed up:
(§2)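 Cells plated at 10^5 per well, left overnight, then exposed 24 h to compound or vehicle; stained 15 min at 37 °C with propidium iodide/Triton buffer; DNA content by flow cytometry, phase distribution fitted by Dean–Jett–Fox; HCT-116 at 0.3–0.5 μM, U87-MG at 0.3–3 μM; significance by unpaired Student's t test; one representative experiment.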

The nature of assay [4]: Cell cycle arrest in human U87MG cells assessed as accumulation at G2 phase at 3 uM after 24 hrs by propidium iodide staining-based flow cytometry relative to control. In kind it is functional. The note with it: U-87MG ATCC. An outline of the steps: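 U87-MG cells plated at 10^5 per well, incubated overnight, then exposed to compound or vehicle control for 24 h. Cells stained with propidium iodide in PI/triton buffer for 15 min at 37 °C and analysed by flow cytometry. Cell-cycle phases were assigned by the Dean–Jett–Fox method. Significance was tested by unpaired Student's t test, and one representative experiment is shown.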

Assay [5] in a line: Cell cycle arrest in human U87MG cells assessed as accumulation at S phase at 3 uM after 24 hrs by propidium iodide staining-based flow cytometry (reference value: 16%). Particulars: U-87MG ATCC. In kind it is functional. An outline of the steps:
as §2
On the technique in general: Flow cytometry measures light scatter and fluorescence of single cells or particles in a stream.

Assay [6] in a line: Antimigratory activity in human U87MG cells at 3 uM […] by transwell membrane assay. In kind it is functional, U-87MG ATCC.
Assay [7] has as its system U-87MG ATCC. As to the kind of experiment: (§3) Inhibition of colony formation in human U87MG cells after 2 weeks by crystal violet staining-based assay. In kind it is functional, cell-based. Summed up:
(§4)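 Seeding: 250 cells per well for HCT-116, 300 for U87MG, MDA-MB-231 and PC-3; incubated overnight, then exposed to a range of concentrations for 2 weeks. Fixed in 4% paraformaldehyde 30 min at room temperature, stained with 0.1% crystal violet. Colonies over 50 cells counted; colony formation rate calculated; IC50 by nonlinear regression.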

A short description of assay [8]: as §3. In kind it is functional, cell-based, U-87MG ATCC. Particulars: U-87 MG, 336 h. An outline of the steps: as §4
The target of assay [9] is T1, Focal adhesion kinase 1. As to the kind of experiment: Inhibition of FAK phosphorylation at tyrosine 397 in human U87MG cells after 48 hrs by FACEFAK ELISA. In kind it is cell-based. Particulars: U-87MG ATCC. An outline of the steps: as §1
Target sequence in this assay (Q05397 2-1052 limits assumed): as above
The target in assay [10] is T1, Focal adhesion kinase 1. As to the kind of experiment: Inhibition of FAK (unknown origin) using ULight-poly GT as substrate after 1.6 hrs by TR-FRET assay.
Target sequence in this assay (Q05397 whole entry): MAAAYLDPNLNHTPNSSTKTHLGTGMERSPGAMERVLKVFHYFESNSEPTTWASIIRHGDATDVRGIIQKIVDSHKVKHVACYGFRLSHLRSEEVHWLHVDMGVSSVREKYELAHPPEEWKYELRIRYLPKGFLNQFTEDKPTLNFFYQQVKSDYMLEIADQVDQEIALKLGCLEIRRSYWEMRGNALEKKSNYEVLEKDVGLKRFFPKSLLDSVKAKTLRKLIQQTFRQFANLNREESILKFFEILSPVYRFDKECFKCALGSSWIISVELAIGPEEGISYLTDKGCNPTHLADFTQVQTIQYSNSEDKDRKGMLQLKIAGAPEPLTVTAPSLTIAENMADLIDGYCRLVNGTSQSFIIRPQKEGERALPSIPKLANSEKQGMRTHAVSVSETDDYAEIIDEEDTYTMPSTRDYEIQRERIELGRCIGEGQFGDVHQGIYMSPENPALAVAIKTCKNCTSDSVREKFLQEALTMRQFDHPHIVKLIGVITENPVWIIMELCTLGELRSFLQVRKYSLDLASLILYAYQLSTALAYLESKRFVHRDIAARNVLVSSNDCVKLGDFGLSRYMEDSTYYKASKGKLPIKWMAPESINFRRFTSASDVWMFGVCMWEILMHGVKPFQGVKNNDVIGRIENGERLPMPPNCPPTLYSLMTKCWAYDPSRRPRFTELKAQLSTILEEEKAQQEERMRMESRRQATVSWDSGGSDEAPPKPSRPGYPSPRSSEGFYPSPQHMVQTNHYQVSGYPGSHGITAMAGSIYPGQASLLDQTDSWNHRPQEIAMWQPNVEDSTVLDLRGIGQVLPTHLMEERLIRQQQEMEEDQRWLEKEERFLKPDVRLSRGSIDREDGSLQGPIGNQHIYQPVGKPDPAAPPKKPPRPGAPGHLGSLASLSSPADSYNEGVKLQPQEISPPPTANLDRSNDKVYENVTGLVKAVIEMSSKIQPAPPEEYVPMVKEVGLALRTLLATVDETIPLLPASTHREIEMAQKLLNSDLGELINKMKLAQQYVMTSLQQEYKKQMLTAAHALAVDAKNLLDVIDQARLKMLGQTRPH
Assay [11] can be described thus: Antiinvasive activity in human U87MG cells after 24 hrs by matrigel assay. In kind it is functional, U-87MG ATCC. Summed up: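 U-87MG pre-exposed 24 h to compound or DMSO in 3% FBS, then 4 × 10^4 cells seeded in upper chamber of impedance-based CIM-16 plate (8 μm pore membrane) coated with Matrigel/collagen; lower chamber 10% FBS; cell index monitored at 37 °C, 5% CO2 for 12 h; slope (1/h) over set interval, DMSO slope set to 100; duplicate wells, repeated twice.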

A short description of assay [12]: Cell cycle arrest in human HCT116 cells assessed as accumulation at G0/G1 phase at 0.5 uM after 24 hrs by propidium iodide staining-based flow cytometry (reference value: 63.8%). The note with it: HCT-116. In kind it is functional. Summed up:
as §2

The values that follow come from ChEMBL document CHEMBL3392964, “Design, synthesis, and evaluation of novel imidazo[1,2-a][1,3,5]triazines and their derivatives as focal adhesion kinase inhibitors with antitumor activity” (J Med Chem, 2015).

In general, IC50 refers to the point on the concentration scale where inhibition reaches its midpoint. Low values mean higher potency, high ones lower potency.

On to `C=COC(=O)NCc1ccc(Nc2nc(Nc3ccccc3C(=O)NC)n3ccnc3n2)cc1`, for which the Activity in [1] worked out at 7.77%; in [3] it was 11.6%; in [5], 5.08%; in assay [6], 69.5%; in assay [11], 50%; in assay [12], 29.9%. Besides, the inhibition entry in assay [2], in assay [7] and in [9] was “Dose-dependent effect” each time. For the same molecule, the Ratio in assay [4] was found to be 2.9. Moreover, the results for the IC50 in assay [8] and in assay [10] were 420 nM and 50 nM, respectively.
